Measured values taken from ChEMBL document CHEMBL2321843, “Opioid peptidomimetics: leads for the design of bioavailable mixed efficacy μ opioid receptor (MOR) agonist/δ opioid receptor (DOR) antagonist ligands” (J Med Chem, 2013).
Calls of active or inactive are those of the source.

Key:
[1] = target: Delta-type opioid receptor (Rattus norvegicus) (UniProt P33533); conditions: C6
[2] = target: T1, Delta-type opioid receptor (Rattus norvegicus, UniProt P33533); assay: Agonist activity at rat DOR expressed in rat C6 cells assessed as stimulation of [35S]GTPgammaS binding after 1 hr by liquid scintillation counting analysis; assay type: functional, cell-based
T1 sequence (P33533 whole entry): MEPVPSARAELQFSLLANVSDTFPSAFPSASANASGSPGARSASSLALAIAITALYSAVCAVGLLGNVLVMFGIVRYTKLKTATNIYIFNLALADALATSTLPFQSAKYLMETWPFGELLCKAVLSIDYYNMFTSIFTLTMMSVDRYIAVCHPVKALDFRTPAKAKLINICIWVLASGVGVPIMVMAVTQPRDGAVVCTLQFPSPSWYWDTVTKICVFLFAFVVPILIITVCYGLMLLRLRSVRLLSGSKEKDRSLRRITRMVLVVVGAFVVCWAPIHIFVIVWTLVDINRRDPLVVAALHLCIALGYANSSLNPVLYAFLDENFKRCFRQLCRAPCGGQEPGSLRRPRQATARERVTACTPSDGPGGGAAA

[3] = target: Mu-type opioid receptor (Rattus norvegicus) (UniProt P33535); assay: Agonist activity at rat MOR expressed in rat C6 cells assessed as stimulation of [35S]GTPgammaS binding at 10 uM after 1 hr by liquid scintillation counting analysis relative to DAMGO; assay type: functional, cell-based
Mu-type opioid receptor (Rattus norvegicus), sequence (P33535 whole entry): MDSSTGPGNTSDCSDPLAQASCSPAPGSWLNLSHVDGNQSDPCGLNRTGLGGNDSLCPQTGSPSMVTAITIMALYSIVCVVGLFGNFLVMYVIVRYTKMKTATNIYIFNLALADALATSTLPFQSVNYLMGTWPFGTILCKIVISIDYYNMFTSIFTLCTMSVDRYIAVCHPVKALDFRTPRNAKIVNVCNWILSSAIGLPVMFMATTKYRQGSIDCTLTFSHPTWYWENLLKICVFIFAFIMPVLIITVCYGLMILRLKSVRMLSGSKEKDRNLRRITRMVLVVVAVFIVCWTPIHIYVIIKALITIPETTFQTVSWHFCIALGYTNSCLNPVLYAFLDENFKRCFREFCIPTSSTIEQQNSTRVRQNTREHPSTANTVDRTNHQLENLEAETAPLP

[4] = target: T2, Kappa-type opioid receptor (Homo sapiens, UniProt P41145); assay type: cell-based, CHO
T2 sequence (P41145 whole entry): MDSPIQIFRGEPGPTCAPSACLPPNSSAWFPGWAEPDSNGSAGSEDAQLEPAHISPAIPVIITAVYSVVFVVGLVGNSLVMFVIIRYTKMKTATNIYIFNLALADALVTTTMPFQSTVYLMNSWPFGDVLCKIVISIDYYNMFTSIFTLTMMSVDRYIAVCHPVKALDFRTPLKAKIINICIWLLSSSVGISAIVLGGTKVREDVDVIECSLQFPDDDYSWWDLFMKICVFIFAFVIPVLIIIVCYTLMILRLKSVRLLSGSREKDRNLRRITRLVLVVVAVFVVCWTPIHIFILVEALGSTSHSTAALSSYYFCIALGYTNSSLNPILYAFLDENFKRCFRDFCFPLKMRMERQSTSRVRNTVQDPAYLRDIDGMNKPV

[5] = target: T1, Delta-type opioid receptor; assay: Displacement of [3H]diprenorphine from rat DOR expressed in rat C6 cells after 1 hr by liquid scintillation counting analysis; assay type: cell-based
[6] = target: T2, Kappa-type opioid receptor; assay type: functional, cell-based, CHO
Mus musculus [7] = assay: Antinociceptive activity in C57BL/6 mouse assessed as duration of maximal activity at 10 mg/kg, ip by warm water tail withdrawal assay; assay type: functional; conditions: route intraperitoneal
In short: (§1)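 Male C57BL/6 mice given a single ip dose of 10 mg/kg. Tail-withdrawal latency (50 °C water, 20 s cutoff) measured at varying times after dosing to build a time course.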

Mus musculus [8] = assay: Antinociceptive activity in ip dosed C57BL/6 mouse assessed as tail withdrawal latency after 30 mins by warm water tail withdrawal assay; assay type: functional
Mus musculus [9] = assay: Antinociceptive activity in C57BL/6 mouse assessed as tail withdrawal latency at 3.2 to 32 mg/kg, ip after 30 mins by warm water tail withdrawal assay in presence of opioid antagonist naltrexone; assay type: functional, organism-based
In short: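 Male C57BL/6 mice pretreated ip with naltrexone 1 mg/kg, 30 min before testing. Cumulative ip dosing to totals of 3.2, 10 and 32 mg/kg at 30 min intervals, with latency read 30 min after each injection. Tail tip immersed in 50 °C water, 20 s cutoff.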

Mus musculus [10] = assay: Antinociceptive activity in C57BL/6 mouse assessed as increase in duration of maximal activity at 10 mg/kg, ip by warm water tail withdrawal assay; assay type: functional, organism-based; parameters: dose 10 mg/kg
In short: as §1

[11] = target: Delta-type opioid receptor (Rattus norvegicus) (UniProt P33533); assay: Agonist activity at rat DOR expressed in rat C6 cells assessed as stimulation of [35S]GTPgammaS binding at 10 uM after 1 hr by liquid scintillation counting analysis relative to DPDPE; assay type: functional, cell-based
[12] = target: T2, Kappa-type opioid receptor; conditions: CHO, 10 uM
Mu-type opioid receptor [13] = target: T3, Mu-type opioid receptor (Rattus norvegicus, UniProt P33535); assay: Agonist activity at rat MOR expressed in rat C6 cells assessed as stimulation of [35S]GTPgammaS binding after 1 hr by liquid scintillation counting analysis; assay type: functional, cell-based
T3 sequence (P33535 whole entry): as the sequence (P33535 whole entry) above

Mu-type opioid receptor [14] = target: T3, Mu-type opioid receptor; assay: Displacement of [3H]diprenorphine from rat MOR expressed in rat C6 cells after 1 hr by liquid scintillation counting analysis; assay type: cell-based

Delta-type opioid receptor (Rattus norvegicus), sequence (P33533 whole entry): as the sequence (P33533 whole entry) above

| Structure (SMILES) | EC50 [2] | Emax [3] [%] | Ki [4] [nM] | Ki [5] [nM] | EC50 ([6]; cho) | also measured |
| --- | --- | --- | --- | --- | --- | --- |
| Cc1cc(O)cc(C)c1C[C@H](N)C(=O)N[C@@H]1CCNc2ccc(Cc3ccc4ccccc4c3)cc21 | Not Active | 96 | 54 | 10 | Not Active | Ke [1]: 34.3 nM |
| Cc1cc(O)cc(C)c1C[C@H](N)C(=O)N[C@@H]1CCNc2ccc(Cc3ccccc3)cc21 | – | – | – | – | – | Time (Mus musculus [7]): 60 min; Activity (Mus musculus [8]): Dose-dependent effect; ED50 (Mus musculus [8]; C57BL/6, Tail, 0.5 h): 3 mg/kg; Activity (Mus musculus [9]): inactive |
| CN1CC[C@]23c4c5ccc(O)c4O[C@H]2[C@@H](O)C=C[C@H]3[C@H]1C5 | – | – | – | – | – | Activity (Mus musculus [10]): Active |
| Cc1cc(O)cc(C)c1C[C@H](N)C(=O)N[C@@H]1CCNc2ccc(Cc3cccc4ccccc34)cc21 | – | 93 | – | – | Not Active | Emax [11]: 15% |
| Cc1cc(O)cc(C)c1C[C@H](N)C(=O)N[C@@H]1CCNc2ccc(CCc3ccccc3)cc21 | Not Active | 45 | – | – | Not Active | – |
| Cc1cc(O)cc(C)c1C[C@H](N)C(=O)N[C@@H]1CCNc2ccc(CC3Cc4ccccc4C3)cc21 | Not Active | 86 | 1.2 | 4.1 | – | Emax [12]: 38%; EC50 (Mu-type opioid receptor [13]): 0.24 nM; Ki (Mu-type opioid receptor [14]): 0.16 nM; EC50 ([6]; read-out: EC50): 68 nM |
